Screens: PubChem, PCMD
Hits are enriched below; roughly 0.37% of the tested compounds scored in any of these assays.
FXIa single inh: inhibitors of human coagulation factor XIa. P03951. purified human FXIa, fluorogenic AMC substrate cleavage. inhibition, % at 10 µM. 33,000 tested, 0.3% active;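 active means inhibition above 40% in the primary screen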
Target sequence (P03951 19-387 limits assumed): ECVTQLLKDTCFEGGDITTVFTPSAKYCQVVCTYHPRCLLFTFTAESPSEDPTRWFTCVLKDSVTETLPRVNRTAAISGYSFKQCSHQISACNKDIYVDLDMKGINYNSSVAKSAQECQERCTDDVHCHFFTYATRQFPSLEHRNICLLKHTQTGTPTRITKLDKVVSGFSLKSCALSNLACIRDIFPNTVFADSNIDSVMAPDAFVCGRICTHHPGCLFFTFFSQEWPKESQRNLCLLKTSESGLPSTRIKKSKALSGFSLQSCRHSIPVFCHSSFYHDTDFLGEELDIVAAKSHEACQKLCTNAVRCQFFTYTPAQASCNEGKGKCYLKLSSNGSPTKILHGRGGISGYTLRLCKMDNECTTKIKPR
Target sequence (P03951 388-625 limits assumed): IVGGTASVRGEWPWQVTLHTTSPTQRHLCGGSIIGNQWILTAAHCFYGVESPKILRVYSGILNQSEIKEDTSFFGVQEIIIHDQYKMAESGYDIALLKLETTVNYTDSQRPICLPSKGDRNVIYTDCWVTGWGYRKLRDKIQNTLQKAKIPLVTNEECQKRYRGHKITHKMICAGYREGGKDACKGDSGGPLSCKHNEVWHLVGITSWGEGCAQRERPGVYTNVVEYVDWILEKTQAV
FXIIa inh: blocks human coagulation factor XIIa activity; P00748; purified human FXIIa, AMC substrate fluorescence, 2 h; inhibition, % at 10 µM; 33,000 tested, 0.2% active; in the data active means inhibition above about 30%
Yeast growth tox: Inhibitors of S. cerevisiae growth, toxicity | S. cerevisiae wild-type growth, A595 turbidity, 16 h | growth inhibition, % at 25 µM (by protocol) | 30,000 tested, 0.3% active;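 active means mutant and wild-type yeast strains alike exhibit over 30% growth inhibition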
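Incubation: 16 h growth with compound, 30 °C; Material: S. cerevisiae wild-type or eIF2Bepsilon-R284H mutant strain; Signal: turbidity measured as absorbance at 595 nm; Medium: YPD yeast growth medium; Measure: growth inhibition (%) versus cell controls and blanks; Doses: 25 µM single dose.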
Large screens that a line does not name were inactive.

O=C(Nc1ccc(Cl)c(Cl)c1)C1CC(=O)N(c2ccc(Br)cc2)C1 (stereo not given)	Yeast growth tox 79.2 (no result: FXIa single inh, FXIIa inh)
COC(=O)c1ccccc1OC(=O)c1ccc(Br)o1	none (no result: FXIa single inh, FXIIa inh)
Cc1cccc(NC(=O)c2snc3c(=O)[nH]cnc23)c1	FXIa single inh 103.1
COc1cccc(NC(=O)C(NCC2CCCCC2)c2ccccc2)c1 (stereo not given)	none
O=C1CC(N2CCCc3ccccc32)C(=O)N1c1ccccc1Cl (stereo not given)	none (no result: FXIa single inh, FXIIa inh)
CCn1c(C)[n+](CC(O)COCC2CC=CCC2)c2ccccc21 (stereo not given)	none
Cc1ccc(N2CC(C(=O)Nc3nccs3)CC2=O)cc1Cl (stereo not given)	none
Cc1ccc(C(=O)n2nnc3ccccc32)cc1	FXIa single inh 96.6, FXIIa inh 68.2 (no result: Yeast growth tox)
Cc1cc(C)nc(SC2=CS(=O)(=O)c3ccccc32)n1	none (no result: Yeast growth tox)
Cc1ccc(OC(=O)c2ccc(Br)o2)cc1	none (no result: Yeast growth tox)
CCOC(=O)N1CCC(N2C(=O)c3ccccc3C2Nc2c(C)cccc2C)CC1 (stereo not given)	none (no result: Yeast growth tox)
CCCN(CCC)C(C(=O)Nc1cccc(OC)c1)c1ccccc1 (stereo not given)	FXIa single inh 104.5
CC(Sc1ccc2ccccc2n1)C(=O)O (stereo not given)	none
O=C(Oc1ccc2c3c(c(=O)oc2c1)CCC3)c1ccco1	FXIIa inh 53.8 (no result: Yeast growth tox)
O=C(c1cccc(COCC(F)(F)C(F)F)c1)N1CCN(c2ccccc2)CC1	none
Cc1cc(C(=O)CN2C(=O)c3ccccc3C2=O)c(C)n1C1CC1	none (no result: FXIa single inh, FXIIa inh)
CN(c1ccc(C(=O)Nc2ccccc2C(=O)N2CCOCC2)cc1)S(C)(=O)=O	none
COc1cccc(OC)c1NC(=O)CN1CCC(NC(=O)c2cccc(F)c2)CC1	none (no result: FXIa single inh, FXIIa inh)
CNC(=O)C1CC(=O)N(Cc2ccc3c(c2)OCO3)C(=Nc2ccc(OC)cc2)S1 (stereo not given)	none (no result: FXIa single inh, FXIIa inh)
CCOC(=O)N1CCN(CC(=O)Nc2ccc(C)cc2)CC1	none (no result: Yeast growth tox)
Cc1ccc2oc(-c3ccccc3)nc2c1	none (no result: Yeast growth tox)
COc1cc(/C=c2\sc3n(c2=O)C(c2ccccc2)C(c2ccccc2)=NN=3)ccc1O (stereo not given)	none
CCn1nc(C)c(NS(=O)(=O)c2ccccc2)c1C	none
CCOC(=O)N1CCN(C(=O)C2CCC(C(=O)N3CCN(C(=O)OCC)CC3)CC2)CC1 (stereo not given)	none (no result: FXIa single inh, FXIIa inh)
Cn1c(=O)n(CCc2ccccc2)c(=O)c2c1nc1n2CCN1c1ccccc1	none (no result: FXIa single inh, FXIIa inh)
Cc1cc2oc(=O)c3c(c2cc1OC(=O)c1ccco1)CCCC3	none (no result: FXIa single inh, FXIIa inh)
O=C1Nc2ncccc2OC1CCO (stereo not given)	none (no result: Yeast growth tox)
Cc1onc(-c2c(Cl)cccc2Cl)c1C(=O)n1nnc2ccccc21	none (no result: Yeast growth tox)
O=S1(=O)C=C(Sc2nnc(-c3ccccc3)o2)c2ccccc21	Yeast growth tox 76.2
COc1cc(-c2noc(CCCC(=O)NC3CCCCC3)n2)cc(OC)c1OC	none (no result: Yeast growth tox)
CCOC(=O)N1CCN(C/C(C)=C/c2ccccc2)CC1	FXIIa inh 31.0
Cc1cc(Cl)c(S(=O)(=O)N2CCN(c3ccccc3)CC2)cc1OCC(N)=O	none (no result: Yeast growth tox)
Cc1cc(/C=N/n2cnnc2)c(C)n1-c1ccccc1	none
CCc1cccc(NC(=O)c2snc3c(=O)[nH]cnc23)c1	none
CC(=O)c1ccc(OC(=O)c2ccc(Br)o2)cc1	FXIIa inh 49.6 (no result: Yeast growth tox)
O=C(Nc1nc2n(n1)C(c1ccc(Cl)cc1)CC(c1ccc(Cl)cc1)N2)c1ccco1 (stereo not given)	FXIIa inh 45.9 (no result: Yeast growth tox)
Cc1cccc2cc3c(nc12)SC(=NCC1CCCO1)N(Cc1ccco1)C3 (stereo not given)	none (no result: FXIa single inh, FXIIa inh)
CC1=C(CC/C(C)=N/NC(N)=S)C(C)(C)CCC1	none (no result: Yeast growth tox)
O=C(c1cccc2ccccc12)n1nnc2ccccc21	FXIa single inh 48.2
CC1(C)CC2(CCO1)OC(=O)CC2C(=O)NCc1ccccc1 (stereo not given)	none (no result: FXIa single inh, FXIIa inh)
CCC(C)[C@H](Nc1nc(-c2ccccc2)nc2c1oc1ccccc12)C(=O)O (stereo not given in full)	none (no result: Yeast growth tox)
Clc1ccc2c(c1)C(N1CCNCC1)=Nc1ccccc1O2	none (no result: Yeast growth tox)
CC1S/C(=C(\C#N)C(N)=O)N(c2ccc(F)cc2)C1=O (stereo not given)	none (no result: FXIa single inh, FXIIa inh)
CCOC(=O)c1c(NC(=O)CSc2nnc(-c3ccccc3)n2CC)sc(C(C)=O)c1C	none (no result: FXIa single inh, FXIIa inh)
CN(CCOc1ccccc1)c1ccc(S(=O)(=O)N2CCCCC2)cn1	FXIa single inh 41.2 (no result: Yeast growth tox)
Cc1ccc(-c2csc(N3CCC(NS(=O)(=O)c4ccc5c(c4)OCCO5)CC3)n2)cc1	FXIa single inh 58.8
COc1cc(/C=c2\sc3n(c2=O)CCCN=3)ccc1O	FXIa single inh 42.9 (no result: Yeast growth tox)
COc1nc2c(C)cccc2cc1-c1noc(-c2ccco2)n1	none (no result: FXIa single inh, FXIIa inh)
O=C(O)Cn1c(SCc2cccc3ccccc23)nc2ccccc21	none (no result: Yeast growth tox)
CC(C)c1nc2ccc(NC(=O)C3CCCCC3)cc2[nH]1	FXIa single inh 104.4
CCSc1nnc(NC(=O)c2ccccn2)s1	Yeast growth tox 66.2
O=C1CCCN1CCC1CCN(C2CC(=O)N(c3ccc(Cl)cc3)C2=O)CC1 (stereo not given)	none (no result: Yeast growth tox)
O=C(Nc1ccc2nc(-c3ccccn3)[nH]c2c1)C1CCCCC1	none
Nc1cc2c(cc1C(=O)c1ccc(Cl)cc1)OCCO2	none (no result: Yeast growth tox)
O=C(NC(C(=O)c1ccccc1)n1c(=O)cc[nH]c1=S)c1ccccc1 (stereo not given)	FXIa single inh 47.6 (no result: Yeast growth tox)
CC(O)/C=C/c1ccc2ccccc2n1 (stereo not given)	Yeast growth tox 31.4 (no result: FXIa single inh, FXIIa inh)
Cc1c(O)ccc(C(=O)CN2C(=O)c3ccccc3C2=O)c1O	FXIa single inh 58.8 (no result: Yeast growth tox)
COCCN=C1Sc2nc3c(C)cccc3cc2CN1Cc1ccco1	FXIa single inh 43.2 (no result: Yeast growth tox)
CCSc1nnc(NC(=O)c2ccc(Br)s2)s1	none (no result: Yeast growth tox)
OC(Cn1cncn1)(c1ccccc1)c1ccccc1	Yeast growth tox 85.8
CN(Cc1c(F)cccc1Cl)c1ccc(S(=O)(=O)N2CCOCC2)cn1	none (no result: FXIa single inh, FXIIa inh)
Cc1cc(=O)n(CNC(=O)c2ccccc2)c(=S)[nH]1	none
CCOC(=O)C(=O)Nc1nnc(CCc2ccccc2)s1	none
COc1ccc(-c2cn3c4c(sc3n2)CCCC4)cc1	none (no result: Yeast growth tox)
CCCCNC(=O)COC(=O)c1ccc(Cl)c(S(N)(=O)=O)c1	none
COc1ccccc1-n1cnnc1SCC(=O)Nc1nc(C)c(Cl)cc1Cl	FXIa single inh 43.4 (no result: Yeast growth tox)
COc1ccc(-n2cnnc2SCC(=O)Nc2nc(C)c(Cl)cc2Cl)cc1	none (no result: Yeast growth tox)
CN(C)/C=C(/C#N)C(=O)c1cccc(Oc2ccc(C(C)(C)C)cc2)c1	none (no result: FXIa single inh, FXIIa inh)
c1ccc(SCCOCCn2cncn2)cc1	none (no result: Yeast growth tox)
CC(C)CNS(=O)(=O)c1ccc2c(c1)OCCO2	none
c1cnc2ccc(C(c3nnnn3C3CCCC3)N3CCN4CCCC4C3)cc2c1 (stereo not given)	none (no result: Yeast growth tox)
O=C(Nc1ccccc1C(=O)N1CCOCC1)c1ccc(F)cc1	FXIa single inh 46.7 (no result: Yeast growth tox)
CCn1c(SCC(=O)c2[nH]c(C)c(C(C)=O)c2C)nnc1-c1ccccc1	FXIa single inh 41.3 (no result: Yeast growth tox)
Cc1nc2ccc(-c3ccccc3)cc2o1	Yeast growth tox 32.4 (no result: FXIa single inh, FXIIa inh)
CN(CC(CC(=O)Nc1nncs1)c1ccccc1)S(=O)(=O)c1ccc(Br)cc1 (stereo not given)	none (no result: Yeast growth tox)
O=C(c1ccc(Cl)cc1)C1CCN(C(=O)C2CC2)CC1	none (no result: Yeast growth tox)
O=C(Nc1nc2n(n1)C(c1ccccc1)C=C(c1ccccc1)N2)c1ccco1 (stereo not given)	none
Clc1ccc2c(c1)C(N1CCNCC1)Cc1ccccc1S2 (stereo not given)	Yeast growth tox 86.0
